Bioassay records deposited in PubChem by several laboratories.
In the library only some 4.3% were active in any assay of this set; here they are far more common.
MC4R barr agon – human MC4R agonism via beta-arrestin; P32245; activation, % at 8.9 µM; AID 540308; hit rate 0.98% among 360,000; U2OS MC4R beta-arrestin complementation, luminescence; percent of melanotan II response, DMSO zero;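 active = activation above a per-plate cutoff, the mean activation of sample wells on that plate plus 3 SD, cut at about 8% in these data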
Target sequence (P32245 whole entry, looked up): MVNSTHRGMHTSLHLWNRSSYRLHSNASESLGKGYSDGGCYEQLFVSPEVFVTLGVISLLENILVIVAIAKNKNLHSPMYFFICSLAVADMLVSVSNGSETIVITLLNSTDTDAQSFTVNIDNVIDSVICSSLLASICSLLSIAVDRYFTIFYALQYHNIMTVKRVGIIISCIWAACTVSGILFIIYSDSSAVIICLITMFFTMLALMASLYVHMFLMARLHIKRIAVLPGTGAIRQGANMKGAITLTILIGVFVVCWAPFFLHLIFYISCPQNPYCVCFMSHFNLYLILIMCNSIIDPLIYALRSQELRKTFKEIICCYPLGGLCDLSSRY
Beta2AR agonist – activates human beta-2 adrenergic receptor causing internalization. hit rate 0.43% among 340,000. Am2.2-beta2AR cells, FAP receptor internalization, flow cytometry. P07550. response, % (concentration not given with the values). AID 504454;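 active = response above a set limit, near 3 SD of response in nonfluorescent compounds, cut at about 42% in these data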
HTR2A ag – activates the mouse 5-HT2A serotonin receptor; hit rate 0.66% among 360,000; P35363; CHO-K1 mHTR2A beta-arrestin complementation, luminescence; percent of 30 µM serotonin response; activation, % at 7.6 µM;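 active = activation above a run cutoff, the mean activation of all tested compounds plus 3 SD, cut at about 14% in these data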;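 also: 0% = plate median of compound wells and 100% = 30 µM serotonin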
TAAR1 ag – agonists of human TAAR1; CHO RD-HGA16 TAAR1, Fluo-8 calcium fluorescence; vehicle wells 0%, saturating PEA agonist 100%; activation, % at 3 µM; hit rate 0.99% among 360,000; AID 624467;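 active = activation above the mean activation of all test compounds in the run plus 3 SD, cut at about 38% in these data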
Target sequence (Q96RJ0 whole entry, looked up): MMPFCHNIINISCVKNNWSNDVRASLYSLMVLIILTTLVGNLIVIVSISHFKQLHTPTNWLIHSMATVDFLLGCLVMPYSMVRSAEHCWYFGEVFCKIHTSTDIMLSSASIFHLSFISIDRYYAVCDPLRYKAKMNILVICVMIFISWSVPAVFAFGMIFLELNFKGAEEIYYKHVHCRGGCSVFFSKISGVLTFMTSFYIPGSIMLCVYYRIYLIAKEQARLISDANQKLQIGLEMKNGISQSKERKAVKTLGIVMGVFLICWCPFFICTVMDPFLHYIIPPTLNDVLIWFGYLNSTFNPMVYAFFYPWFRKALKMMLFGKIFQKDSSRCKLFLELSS
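Test system: RD-HGA16 (CHO) cells co-expressing Gα16 and hTAAR1 | Doses: Single dose, 3 µM | Schedule: 17-24 h seeding, 75 min 37 °C dye, 30 min RT | Evaluation: % activation from peak over basal fluorescence ratio, DMSO-to-PEA scaled | Technique: Kinetic Fluo-8 calcium fluorescence | Benchmarks: Low control DMSO, high control PEA (EC100)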
TAAR1 antag – human TAAR1 antagonism. Q96RJ0. hit rate 1.5% among 360,000. inhibition, % at 3 µM. AID 624466. CHO RD-HGA16 TAAR1, Fluo-8 calcium fluorescence, antagonist;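 active = inhibition above a per-plate cutoff, the mean inhibition of test compounds on that plate plus 3 SD, cut at about 49% in these data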;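 also: 0% = DMSO plus EC80 beta-PEA response and 100% = DMSO alone without agonist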
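Test system – hTAAR1-expressing CHO RD-HGA16 cells, Gα16-coupled · Also added – β-PEA at EC80 concentration, post-compound challenge · Compound – 3 µM, single point · Incubation – dye loading 75 min at 37 °C, then 30 min room temperature · Measured by – Fluo-8 intracellular calcium dye fluorescence, real-time kinetic reads · Benchmarks – vehicle and agonist controls · Replicates – singlicate, one well per test compound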
MC4R antagonist – human MC4R antagonism in cAMP assay. P32245. AID 540295. hit rate 0.48% among 360,000. inhibition, % at 6.5 µM. MC4R-expressing cells, MTII-stimulated cAMP, LANCE TR-FRET;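 active = inhibition above its plate's cutoff, the mean of tested wells on that plate plus 3 SD, cut at about 29% in these data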;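 also: 0% = Melanotan II alone and 100% = Melanotan II plus saturating MCL0020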
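Material: human MC4R-expressing U2OS cells. Probe or stimulus: Melanotan II challenge. Dosing: 6.5 µM single dose. Times: 30-min compound, 1-h challenge, 1-h detection, room temperature. Technique: TR-FRET with Eu-cAMP and labeled anti-cAMP, 671 nm. Replication: singlicate.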
Beta2AR ag CP1 – activates human beta-2 adrenergic receptor | Am2.2-beta2AR cells, FAP surface receptor, flow cytometry; stronger effect = lower value | AID 540358 | shares compounds with Beta2AR agonist | hit rate 25% among 1,100 | percent response (surface receptor), % at 10 µM;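 active = surface receptor percent response at or below 58%, roughly 3 SD from nonfluorescent compounds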
FAP fluor counter – flagged in Am2.2 fluorescence counterscreen for beta-2AR agonists. AID 588765. 1,100 tested, under 10 active. Am2.2 cells, FAP fluorogen flow cytometry; stronger effect = lower value. shares compounds with Beta2AR agonist. calls only at 10 µM;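 active = percent response below a set limit in fluorescence channel 1 and below 50% in channel 8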
U2OS cAMP counter – U2OS forskolin cAMP inhibition counter-screen; shares compounds with MC4R antagonist; parental U2OS, LANCE TR-FRET; inhibition, % at 6.5 µM; hit rate 26% among 1,600;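 active = mean inhibition over triplicates above the low-control well mean plus 3 SD, set per campaign, cut at about 13% in these data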;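 also: signal is single emission at 671 nm which falls as cellular cAMP rises; 0% = forskolin-stimulated wells and 100% = buffer without forskolin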
MC4R cAMP antag – human MC4R cAMP antagonism confirmation | shares compounds with MC4R antagonist | MC4R-expressing cells, MTII-stimulated cAMP, TR-FRET | inhibition, % at 6.5 µM | hit rate 27% among 1,600; in the data active = inhibition above about 29%;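 also: 0% = agonist stimulated wells alone and 100% = agonist stimulated wells plus saturating reference antagonist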
An asterisk follows results filed as active.

Screening CCCN(CCC)S(=O)(=O)c1ccc(Cl)c([N+](=O)[O-])c1 returned MC4R barr agon -4, Beta2AR agonist 44*, HTR2A ag -1, TAAR1 ag 5, TAAR1 antag 7, MC4R antagonist 41*, Beta2AR ag CP1 107, FAP fluor counter inactive, U2OS cAMP counter 31* and MC4R cAMP antag 50*.
Cc1ccc(NC(=O)C(c2ccccc2)c2ccccc2)c(O)c1 was read as MC4R barr agon 8, Beta2AR agonist 48*, HTR2A ag -5, TAAR1 ag -1, TAAR1 antag 11, MC4R antagonist -7, Beta2AR ag CP1 104 and FAP fluor counter inactive.
For OCCNc1nc(NCc2ccccc2)c2ccccc2n1 the results were MC4R barr agon 0, Beta2AR agonist 8, HTR2A ag -3, TAAR1 ag 1, TAAR1 antag -10 and MC4R antagonist -3.
Screening O=[N+]([O-])c1cc(S(=O)(=O)C(F)(F)F)ccc1Sc1nc2ccccc2s1 returned MC4R barr agon -3, Beta2AR agonist 45*, HTR2A ag 4, TAAR1 ag 7, TAAR1 antag -2, MC4R antagonist 56*, Beta2AR ag CP1 73, FAP fluor counter inactive, U2OS cAMP counter 11 and MC4R cAMP antag 43*.
Cc1cn([C@H]2C[C@H](O)[C@@H](/C=C/C(=O)NCCc3cccs3)O2)c(=O)[nH]c1=O was read as HTR2A ag -4, TAAR1 ag 1 and TAAR1 antag -4.
Screening COCc1[nH]nc2c1C(c1ccc3c(c1)OCO3)N(Cc1ccccc1)C2=O (centres undefined) returned TAAR1 ag 1 and TAAR1 antag 9.
Screening O=C(Oc1ccc[nH]c1=O)C1CC1 returned MC4R barr agon -2, HTR2A ag 1, TAAR1 ag 2, TAAR1 antag -6 and MC4R antagonist 2.
CCOC(=O)c1ccc(NC(=S)NNC(C)(C)C)cc1 was read as MC4R barr agon 0, Beta2AR agonist -4, HTR2A ag 2, TAAR1 ag 0, TAAR1 antag -24, MC4R antagonist 7, Beta2AR ag CP1 95 and FAP fluor counter inactive.
`O=C1CCC(=O)N1CC1CC2CCC1C2` (centres undefined) gave MC4R barr agon 0, Beta2AR agonist 1, HTR2A ag -10, TAAR1 ag 6, TAAR1 antag -1, MC4R antagonist 37*, U2OS cAMP counter 1 and MC4R cAMP antag -2.
For COc1ccc(CN2CCC(Oc3ccc(C(=O)N4CCCC4)cc3)CC2)c(F)c1 the results were MC4R barr agon -3, Beta2AR agonist 26, HTR2A ag -1, TAAR1 ag 4, TAAR1 antag -4, MC4R antagonist 3, Beta2AR ag CP1 107 and FAP fluor counter inactive.
Screening O=C(CSc1nc(=O)n2ccccc2n1)OCc1ccccc1 returned MC4R barr agon -1, Beta2AR agonist 10, HTR2A ag 1, TAAR1 ag 4, TAAR1 antag -20 and MC4R antagonist 7.
Screening Cc1ccc(OCC(=O)Nc2ccc(-c3nc4ncccc4o3)cc2)c(C)c1 returned MC4R barr agon 8, Beta2AR agonist 116*, HTR2A ag 1, TAAR1 ag 13, TAAR1 antag 24, MC4R antagonist 4, Beta2AR ag CP1 16* and FAP fluor counter inactive.
For Cc1nc2ccc(NC(=O)[C@@H](NC(=O)c3c(F)cccc3F)C(C)C)cc2s1 the results were MC4R barr agon 0, Beta2AR agonist 8, HTR2A ag 3, TAAR1 ag 6, TAAR1 antag -4 and MC4R antagonist 1.
Screening COc1ccc(-c2c(C)[nH]n3c(=O)c(Cc4ccccc4)c(C)nc23)cc1OC returned MC4R barr agon -3, Beta2AR agonist 6, HTR2A ag -5, TAAR1 ag 3, TAAR1 antag 13, MC4R antagonist 31*, U2OS cAMP counter 2 and MC4R cAMP antag 7.
`CCOC(=O)Cn1nnnc1CN(Cc1ccccc1)Cc1cc2cc(CC)ccc2[nH]c1=O` gave MC4R barr agon 3, Beta2AR agonist 100*, HTR2A ag 1, TAAR1 ag 6, TAAR1 antag 41, MC4R antagonist 30*, Beta2AR ag CP1 62, FAP fluor counter inactive, U2OS cAMP counter 3 and MC4R cAMP antag 0.
O=C(O)c1ccc(-n2ncc(Cl)c(Cl)c2=O)cc1 was read as MC4R barr agon -3, HTR2A ag 2 and MC4R antagonist 2.
`Cc1ccccc1C(=O)NCCNc1ccc([N+](=O)[O-])cc1` gave MC4R barr agon -6, Beta2AR agonist -5, HTR2A ag -6, TAAR1 ag 3, TAAR1 antag 2 and MC4R antagonist 4.
Screening CC(C)Cc1nc2oc3c(Cl)ncnc3c2c2c1CCC2 returned MC4R barr agon -4, Beta2AR agonist 110*, HTR2A ag 0, TAAR1 ag 3, TAAR1 antag 5, MC4R antagonist 60*, Beta2AR ag CP1 20*, FAP fluor counter inactive, U2OS cAMP counter 8 and MC4R cAMP antag 43*.
Screening COc1cccc(CN(Cc2ccco2)S(=O)(=O)c2ccc(S(=O)(=O)NCc3ccccc3)cc2)c1OC returned MC4R barr agon 1, Beta2AR agonist 4, HTR2A ag -11, TAAR1 ag 16, TAAR1 antag 28 and MC4R antagonist 5.
For O=S(=O)(Nc1cccc2cccnc12)c1ccccc1 the results were MC4R barr agon -4, Beta2AR agonist 46*, HTR2A ag -9, TAAR1 ag -2, TAAR1 antag 21, MC4R antagonist 0, Beta2AR ag CP1 90 and FAP fluor counter inactive.
